# An excerpt weighted towards active compounds, which were near 9.6% of everything screened.
# Lmaj promast = reduces viability of Leishmania major promastigotes; 200,000 compounds, 9% hits; resazurin fluorescence viability; AID 1063; inhibition, % at 10 µM; in the data active = inhibition above about 50%;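 also: promastigotes grown with compound for 44 hours at 28 °C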
# Ba/F3 V617F tox = loss of viability in JAK2V617F-driven Ba/F3 cells; Ba/F3 EpoR-JAK2V617F viability, ATP luminescence; inhibition, % at 5.6 µM; 220,000 compounds, 1.1% hits; AID 1446;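 active = inhibition above the campaign mean plus 3 SD over all tested compounds, cut at about 24% in these data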;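 also: cytokine-independent growth of Ba/F3 cells driven by EpoR plus mutant JAK2; 0% = DMSO-treated cells and 100% = JAK inhibitor I control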
# BaF3 tox = parental Ba/F3 viability inhibition as JAK2V617F counter-screen | CellTiter-Glo ATP luminescence | inhibition, % at 5.6 µM | 220,000 compounds, 1.1% hits | AID 1486;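 active = inhibition above a per-campaign cutoff, the mean inhibition of all tested compounds plus 3 SD, cut at about 27% in these data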;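 also: 0% = DMSO wells and 100% = JAK Inhibitor I control wells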
# bCat nuc transl = modulators of beta-catenin nuclear translocation | 190,000 compounds, 0.3% hits | nuclear translocation activity, % at 5 µM | HeLa beta-catenin nuclear translocation, immunofluorescence imaging;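 active = nuclear translocation activity above 50% at 5 µM, with a well cell count of 50 or more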;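 also: per-cell ratio of nuclear to cytoplasmic median beta-catenin stain intensity; plate controls were DMSO negative control for no effect and GSK-3 inhibitor IX positive control for full effect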
#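 Read-out: Nuclear/cytoplasmic beta-catenin signal ratio, % activation | Assay system: Human HeLa cell line | Times: 24 h compound exposure at 37°C, 5% CO2 | Signal: Fluorescence imaging of beta-catenin antibody stain plus DAPI | Dosing: 5 µM primary, 0.02–20 µM confirmation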
# APP 5UTR inh = APP translation inhibition; SH-SY5Y APP 5'UTR-luciferase reporter, luminescence; inhibition, % at 2 µM; 190,000 compounds, 0.82% hits;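 active = inhibition above a set limit, derived from the sample mean plus 3 SD, cut at about 45% in these data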
# MT stabilize HCS = microtubule stabilization, imaging screen | AID 2205 | 200,000 compounds, 0.83% hits | % tubulin-high responders, % at 10 µM | HeLa tubulin immunostaining HCS, 24 h; share of cells brighter than vehicle mean+2SD;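 active = plate Z-score above 3 for both tubulin-high and condensed-nucleus cell shares, with cell loss under 80%, at 10 µM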;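 also: anti alpha tubulin signal scored within the nucleus-defined area of each cell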
# An asterisk follows results filed as active; nt = no result shown.
SMILES,Lmaj promast,Ba/F3 V617F tox,BaF3 tox,bCat nuc transl,APP 5UTR inh,MT stabilize HCS
O=C(c1ccc(-n2cccc2)cc1)N1CCN(Cc2ccccc2)CC1,74.8*,-2.6,-0.2,nt,-0.8,2.5
Cc1ccc(C2=NN=C(NC(=O)C(F)(F)F)SC2)cc1,10.5,4.4,7.9,-1.0,-47.5,2.7
Cc1c(C(=O)Oc2ccc(F)cc2)sc2ncn(Cc3cccc(F)c3)c(=O)c12,50.9*,-3.6,1.4,-3.5,-8.3,3.7
Cc1cccc(C)c1OC(=O)C(c1ccccc1)c1ccccc1,88.5*,0.1,7.5,-4.5,-7.8,2.2
COc1ccc(/C=N/NC(=O)c2cccc(O)c2)cc1Cn1nc(C)c([N+](=O)[O-])c1C,-4.1,-0.5,5.3,-0.1,6.7,18.7*
CCOc1ccc(S(=O)(=O)N(C)c2ccc(OCC(=O)NCc3ccc(C(=O)OC)cc3)cc2)cc1,2.0,-1.9,-0.6,-0.5,3.5,3.0
Cc1sc(NC(=O)CN(Cc2ccccc2)C(=O)C2CC2)c(C(N)=O)c1C,-5.9,0.4,6.2,-2.5,-22.7,1.6
CC(=O)Nc1ccc(-c2csc(Nc3ccc(Cl)cn3)n2)cc1,58.8*,3.8,1.2,-1.0,-28.5,2.5
Cc1ccc(NC(=O)CSc2ccccn2)cc1S(=O)(=O)N1CCOCC1,0.5,-1.1,-0.2,-3.0,-8.8,2.0
Cc1ccc(NC(=O)COC(=O)C2CCC(=O)N2)c([N+](=O)[O-])c1 (centres undefined),-1.9,-1.2,5.2,-1.9,-7.4,1.9
COc1ccc(OC)c(-c2nc(C(N)=O)c3[nH]c(=O)n(-c4ccc(F)cc4)c3n2)c1,-5.2,-2.8,6.1,nt,4.3,7.2
COc1cc(S(=O)(=O)N2CCOCC2)ccc1NC(=O)CN1c2cccc3cccc(c23)S1(=O)=O,10.5,-0.5,2.3,-4.4,5.9,4.0
Cc1ccc2c(c1)N(C(=O)c1ccco1)C(C)(C)c1ssc(=S)c1-2,97.8*,1.3,3.0,nt,-23.9,1.2
CCOC(=O)C(NCCc1ccccc1F)(NC(C)=O)C(F)(F)F (centres undefined),-7.7,-1.4,2.1,-1.9,-1.0,5.7
Cc1ccc[n+](CC(=O)Nc2cc(C(F)(F)F)ccc2N2CCOCC2)c1,-4.9,-4.8,1.1,1.2,-14.6,5.1
CCCCOC(=O)Nc1ccc(S(=O)(=O)Nc2ccc([N+](=O)[O-])cc2)cc1,77.7*,0.1,4.5,0.5,-10.2,2.2
Cc1ncc(CN2CCCC(CCC(=O)NCc3ccc(F)c(F)c3)C2)s1 (centres undefined),88.3*,-2.6,0.3,0.2,11.0,0.8
Cc1ccc2c(c1)CCCN2C(=O)c1cc2ccccc2oc1=O,4.8,-5.4,3.6,nt,0.2,1.2
CC1(C(=O)NNC(=O)c2ccc(=O)oc2)CC1Br (centres undefined),nt,0.2,28.3*,-1.8,nt,nt
CCCCNC(=O)Nc1ccnn1C1CCCCC1,-7.7,-5.1,2.0,1.2,-39.1,3.9
Cc1ccc(OCC(=O)Nc2ccc(C)c(S(=O)(=O)N3CCCCCC3)c2)c([N+](=O)[O-])n1,63.5*,2.7,1.5,-2.7,13.3,3.2
CCOc1ccccc1-n1c(SCC(=O)Nc2nccs2)nnc1-c1ccoc1C,73.0*,3.1,3.9,-5.1,7.6,5.0
COC(=O)c1nn(-c2ccc(OC)cc2)c(=O)c2c(N)sc(C)c12,0.0,-0.9,3.1,-1.5,-9.3,2.4
CCCc1ccc(-c2cc(C(=O)Nc3ccc([N+](=O)[O-])cn3)c3ccccc3n2)cc1,75.7*,1.9,4.4,2.1,-22.7,3.6
Cc1nn(-c2ccccc2)c(Cl)c1CN(C(=O)CCl)c1cccc2ccccc12,98.7*,5.5,2.9,-2.9,5.0,6.9
SMILES,Lmaj promast,Ba/F3 V617F tox,BaF3 tox,bCat nuc transl,APP 5UTR inh,MT stabilize HCS
N#CC1=C(N)NC(SCC(=O)Nc2ccc(Br)cc2)=C(C#N)C12CCCCC2,83.8*,-2.4,3.0,nt,20.6,1.2
COc1c(C)cc(Br)cc1C(=O)Nc1ccc(Cc2ccncc2)cc1,96.5*,-0.6,5.4,-3.9,-6.2,2.5
Cn1c(=O)oc2cc(S(=O)(=O)NC3CCN(Cc4ccccc4)CC3)ccc21,50.1*,-3.2,1.7,2.1,7.8,3.4
Cc1[nH]n(-c2ccccc2)c(=O)c1/C=N/N1C(=O)c2cccc3cccc(c23)C1=O,58.7*,-0.8,5.9,-0.8,8.7,5.5
CC12CNCC(C)(CN(C3(O)C(=O)Nc4ccc(Br)cc43)C1)C2=O (centres undefined),21.2,-3.5,5.0,-0.2,4.4,1.7
COc1cccc(NC(=O)[C@H](C)NC(=O)C2CCN(S(=O)(=O)c3ccc(C)cc3)CC2)c1,nt,-2.1,-1.1,0.0,nt,nt
c1coc(CNc2nc3ccccc3n2CCN2CCOCC2)c1,4.4,-4.9,0.5,-0.8,0.7,2.0
CCN(CC)S(=O)(=O)c1ccc(Cl)c(NC(=O)COC(=O)/C=C/c2ccc(O)c(OC)c2)c1,-2.5,-0.8,3.3,0.1,10.5,3.7
O=C(CCCn1cnc([N+](=O)[O-])n1)Nc1cccc2ccccc12,34.7,-5.1,-1.4,-6.7,30.9,4.3

# Compound activity deposited in PubChem BioAssay by several laboratories.
